The values below come from ChEMBL document CHEMBL5380846, “2-Aminobenzoxazole Derivatives as Potent Inhibitors of the Sphingosine-1-Phosphate Transporter Spinster Homolog 2 (Spns2)” (J Med Chem, 2023).

Calls of active or inactive are those of the source. The rule behind the calls is not given here.

The subject of the first assay is Mus musculus. The experiment in a line: Decrease in plasma S1P level in mouse C57BL/6j at 10 mg/kg, ip measured after 4 hrs by LC-MS/MS analysis. The assay is classed as functional, organism-based.
Conditions: not given
The method in brief: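 Female C57BL/6j mice were injected IP at 10 mg/Kg, or with vehicle (PEG400/ethanol/solutol/water). Plasma was taken 4 h post dose. S1P was quantified by LC-MS/MS after TCA precipitation with a d7-S1P internal standard and methanol extraction. Comparison was by t-test.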
Consider `CCCCCCCCCCc1ccc2oc(NC[C@H]3CCNC3)nc2c1`, for which the result was inactive.

In another assay the test system is Mus musculus. As to the kind of experiment: Decrease in circulating lymphocyte count in mouse C57BL/6j blood at 10 mg/kg, ip […].
Conditions: not given
Consider `CCCCCCCCCCc1ccc2oc(NC[C@H]3CCNC3)nc2c1`, for which the result was Active.

The next assay deals with T1, Sphingosine-1-phosphate transporter SPNS2 (Mus musculus) (UniProt Q91VM4).
T1 sequence (whole entry): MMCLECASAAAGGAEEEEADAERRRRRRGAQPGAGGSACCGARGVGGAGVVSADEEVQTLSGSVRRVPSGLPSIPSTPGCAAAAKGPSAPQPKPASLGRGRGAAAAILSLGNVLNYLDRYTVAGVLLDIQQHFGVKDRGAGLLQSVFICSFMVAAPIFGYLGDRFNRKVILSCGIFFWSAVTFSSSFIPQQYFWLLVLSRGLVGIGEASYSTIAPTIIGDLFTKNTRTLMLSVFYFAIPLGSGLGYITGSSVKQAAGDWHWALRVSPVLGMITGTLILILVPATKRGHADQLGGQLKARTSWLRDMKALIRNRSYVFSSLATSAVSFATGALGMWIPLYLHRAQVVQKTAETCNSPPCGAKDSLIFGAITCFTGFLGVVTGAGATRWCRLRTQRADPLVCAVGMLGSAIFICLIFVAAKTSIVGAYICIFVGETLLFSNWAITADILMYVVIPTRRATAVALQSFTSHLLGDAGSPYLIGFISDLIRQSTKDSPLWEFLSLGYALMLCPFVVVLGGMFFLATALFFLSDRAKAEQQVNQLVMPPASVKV
As to the kind of experiment: Inhibition of mouse Spns2 expressed in Hela cells assessed as S1P release at 1 uM incubated for 18 to 20 hrs by LC-MS/MS analysis relative to control. The assay is classed as cell-based. As to conditions: time 18-20 hrs. The method in brief: (§1)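 HeLa cells stably transfected (G418 selection) with mouse Spns2, grown to near confluence. Medium was replaced with RPMI 1640 containing 0.2% fatty acid-free BSA, 1 mM 4-deoxypyridoxine, 2 mM NaF and 0.2 mM Na3VO4. Compound was added to duplicate wells (0-2 μM) for 18–20 h. Medium S1P was measured by LC-MS/MS against d7-S1P and expressed as % inhibition versus no-inhibitor control.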
By inhibition is commonly meant the percentage by which the read-out fell short of the control. Regarding `CCCCCCCCCCc1ccc2oc(NC[C@H]3CCCN3)nc2c1`, the inhibition is 0%.

As to `CCCCCCCCCCc1ccc2oc(CCCN)nc2c1`, the inhibition came out at 40%. Same read-out and setting: for `CCCCCCCCCCc1ccc2oc(N[C@@H]3CCCNC3)nc2c1` the value was 63%; for `CCCCCCCCCCc1ccc2oc(NCCCCCN)nc2c1`, 35%; for `CCCCCCCCCCc1ccc2oc(NCC3CCNCC3)nc2c1`, 14%. On the same count and under the same terms, for `CCCCCCCCCCc1ccc2oc(CCCCN)nc2c1` the value was 0%; for `CCCCCCCCCCc1ccc2oc(N[C@H]3CCCNC3)nc2c1`, 50%; for `CCCCCCCCCCc1ccc(-c2noc(CCCN)n2)cc1`, 44%.

`CCCCCCCCCCc1ccc2oc(N(C)CCN)nc2c1`: the inhibition was found to be 0%. The same measure, in the same setting: for `CCCCCCCCCCc1ccc2oc(NC[C@@H]3CCCNC3)nc2c1` the value was 32%; for `CCCCCCCCCCc1ccc2oc(CCN)nc2c1`, 5%. Still for that read-out and setting: for `CCCCCCCCCCc1ccc2oc(NC3CNC3)nc2c1` the value was 20%. Still for that read-out and setting: the value for `CCCCCCCCCCc1ccc2oc(CCCCCN)nc2c1` was 25%; that for `CCCCCCCCCCc1ccc2oc(N(CCN)CCN)nc2c1` was 25%; that for `CCCCCCCCCCc1ccc2oc(NCCCN)nc2c1` was 15%. As to `CCCCCCCCCCc1ccc2oc(N[C@@H]3CCNC3)nc2c1`, the inhibition was 47%. Same read-out and setting: the value for `CCCCCCCCCCc1ccc2oc(NC[C@H]3CCNC3)nc2c1` was 87%; that for `CCCCCCCCCCc1ccc2oc(NC[C@H]3CCCNC3)nc2c1` was 2%. Still for that read-out and setting: the value for `CCCCCCCCCCc1ccc2oc(N3CC[C@@H](N)C3)nc2c1` was 4%. On the same count and under the same terms, for `CCCCCCCCCCc1ccc2oc(N[C@H]3CCNC3)nc2c1` the value was 75%; for `CCCCCCCCCCc1ccc2oc(NCCN)nc2c1`, 16%. Take `CCCCCCCCCCc1ccc2oc(NC3CCNCC3)nc2c1`: the inhibition was 54%. Turning to `CCCCCCCCCCc1ccc2oc(N3CCNCC3)nc2c1`, the inhibition came to 18%. Same read-out and setting: the value for `CCCCCCCCCCc1ccc2oc(NC[C@@H]3CCNC3)nc2c1` was 50%; that for `CCCCCCCCCCc1ccc2oc(NC[C@@H]3CCCN3)nc2c1` was 6%. The same measure, in the same setting: for `CCCCCCCCCCc1ccc2oc(N3CC[C@H](N)C3)nc2c1` the value was 1%.

For `CCCCCCCCCCc1ccc2oc(NCCCCN)nc2c1`, the inhibition came out at 32%.

For another assay, the target named is T1, Sphingosine-1-phosphate transporter SPNS2 (Mus musculus). The experiment in a line: Inhibition of mouse Spns2 expressed in Hela cells assessed as S1P release at 0.3 uM incubated for 18 to 20 hrs by LC-MS/MS analysis relative to control. The assay is classed as cell-based. Particulars: time 18-20 hrs. The method in brief: as §1
For the compound `CCCCCCCCCc1ccc2oc(NC[C@H]3CCNC3)nc2c1`, the inhibition came to 77%. As to `CCCCCCCCCCc1ccc(-c2noc(CCCN)n2)cc1`, the inhibition was found to be 30%. Still for that read-out and setting: the value for `CCCCCCCCCCCCc1ccc2oc(NC[C@H]3CCNC3)nc2c1` was 36%.

Consider `CCCCCCCCCCCc1ccc2oc(NC[C@H]3CCNC3)nc2c1`, for which the inhibition came to 52%.

Regarding `CCCCCCCCCCc1ccc2oc(NC[C@H]3CCNC3)nc2c1`, the inhibition turned out to be 56%. Still for that read-out and setting: for `CCCCCCCCc1ccc2oc(NC[C@H]3CCNC3)nc2c1` the value was 42%; for `CCCCCCCCCCc1ccc2[nH]c(NC[C@H]3CCNC3)nc2c1`, 34%.
